Experimental data of several laboratories.

COC(=O)C1CCN(C(=O)c2ccc(NCc3cnc4nc(N)nc(N)c4n3)cn2)CC1 gave an inhibition of -7.93% (Cytochrome P450 3A4 (CYP3A4, Homo sapiens, UniProt P08684); enzyme activity, inhibitor, luciferase; 10 µM).
COc1cc(C(=O)NC2CCN(C)CC2)c(F)cc1Nc1ncc(C(F)(F)F)c(Oc2cccc3c2C(=O)N(C)C3)n1 has a Vd/F of 290 L (human, plasma; oral, 200 mg, multiple doses, once daily, patients).
For O=S(=O)(NNc1nnc(Cl)c2ccccc12)c1ccc(F)cc1, the viability was 88.2% (Vero; cell growth or viability, MTT; 62.5 µg/mL).
CC(C)(C)c1ccc(O)c(CN(Cc2cc(C(C)(C)C)ccc2O)C2CCC(NC(N)=O)CC2)c1 (centres unmarked) gave a Cmax of 3620 ng/mL (male C57BL/6 mouse, plasma; intraperitoneal, 25 mg/kg, single dose).
The viability of CCNc1nc(Nc2ccc(F)c(Cl)c2)c2ccccc2n1 is reported as 20.6% (Vero; cell growth or viability, MTT; 250 µg/mL).
The inhibition of CCOC(=O)C1CCCN1C(=O)c1ccc(NCc2cnc3nc(N)nc(N)c3n2)cc1 (centres unmarked) is reported as -16% (Cytochrome P450 1A2 (CYP1A2, Homo sapiens, UniProt P05177); enzyme activity, inhibitor, luciferase; 10 µM).
Cc1cc(Nc2cc(N3CCN(C)CC3)nc(/C=C/c3ccccc3)n2)n[nH]1 has a Vd/F of 1710 L (human, plasma; oral, 60 mg/m², patients).
Cn1cnc2c1c(=O)n(CC(=O)Nc1c(Cl)cccc1Cl)c(=O)n2C has a viability of 25.3% (Vero; cell growth or viability, MTT; 500 µg/mL).
